Measured values taken from ChEMBL document CHEMBL2163331, “Multidrug resistance reversal and apoptosis induction in human colon cancer cells by some flavonoids present in citrus plants” (J Nat Prod, 2012).
The source made the active and inactive calls. No cut-off for these calls is given here.

What was measured:
[1] = Induction of apoptosis in human […] cells assessed as necrotic cells at 100 uM after 48 hrs by annexin-V and propidium iodide staining based flow cytometry (reference value: 9.57 +/- 2.83%); assay type: functional
[2] = Induction of apoptosis in human […] cells assessed as apoptotic cells at 100 uM after 48 hrs by annexin-V and propidium iodide staining based flow cytometry (reference value: 6.16 +/- 1.67%); assay type: functional
LoVo [3] = test: Induction of apoptosis in human drug-sensitive LoVo cells assessed as necrotic cells at 100 uM after 48 hrs by annexin-V and propidium iodide staining based flow cytometry (reference value: 10.44 +/- 3.23%); assay type: functional
LoVo [4] = test: Induction of apoptosis in human drug-sensitive LoVo cells assessed as apoptotic cells at 100 uM after 48 hrs by annexin-V and propidium iodide staining based flow cytometry (reference value: 6.68 +/- 1.77%); assay type: functional
LoVo/DX = test: Cytotoxicity against human drug-resistant LoVo/DX cells after 72 hrs by SRB assay; assay type: functional, cell-based
Outline: (§1)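 Cells seeded at 30 000/well, attached 60 min at 37 °C, then compound added in an equal volume of medium and incubated 72 h. Read by sulforhodamine B at A492. Survival = A492 treated / A492 medium-only control × 100%. DMSO was at most 0.3% in samples. Triplicate experiments, means ± SD, Student's t test.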

LoVo [5] = test: Cytotoxicity against human drug-sensitive LoVo cells after 72 hrs by SRB assay; assay type: functional, cell-based; outline: as §1
[6] = target: T1, ATP-dependent translocase ABCB1 (Homo sapiens, UniProt P08183); test: Inhibition of p-glycoprotein in human LoVo/DX cells assessed accumulation of rhodamine 123 at 5 to 100 uM after 60 mins by fluorescence assay; details: 1 h
T1 sequence (P08183 whole entry): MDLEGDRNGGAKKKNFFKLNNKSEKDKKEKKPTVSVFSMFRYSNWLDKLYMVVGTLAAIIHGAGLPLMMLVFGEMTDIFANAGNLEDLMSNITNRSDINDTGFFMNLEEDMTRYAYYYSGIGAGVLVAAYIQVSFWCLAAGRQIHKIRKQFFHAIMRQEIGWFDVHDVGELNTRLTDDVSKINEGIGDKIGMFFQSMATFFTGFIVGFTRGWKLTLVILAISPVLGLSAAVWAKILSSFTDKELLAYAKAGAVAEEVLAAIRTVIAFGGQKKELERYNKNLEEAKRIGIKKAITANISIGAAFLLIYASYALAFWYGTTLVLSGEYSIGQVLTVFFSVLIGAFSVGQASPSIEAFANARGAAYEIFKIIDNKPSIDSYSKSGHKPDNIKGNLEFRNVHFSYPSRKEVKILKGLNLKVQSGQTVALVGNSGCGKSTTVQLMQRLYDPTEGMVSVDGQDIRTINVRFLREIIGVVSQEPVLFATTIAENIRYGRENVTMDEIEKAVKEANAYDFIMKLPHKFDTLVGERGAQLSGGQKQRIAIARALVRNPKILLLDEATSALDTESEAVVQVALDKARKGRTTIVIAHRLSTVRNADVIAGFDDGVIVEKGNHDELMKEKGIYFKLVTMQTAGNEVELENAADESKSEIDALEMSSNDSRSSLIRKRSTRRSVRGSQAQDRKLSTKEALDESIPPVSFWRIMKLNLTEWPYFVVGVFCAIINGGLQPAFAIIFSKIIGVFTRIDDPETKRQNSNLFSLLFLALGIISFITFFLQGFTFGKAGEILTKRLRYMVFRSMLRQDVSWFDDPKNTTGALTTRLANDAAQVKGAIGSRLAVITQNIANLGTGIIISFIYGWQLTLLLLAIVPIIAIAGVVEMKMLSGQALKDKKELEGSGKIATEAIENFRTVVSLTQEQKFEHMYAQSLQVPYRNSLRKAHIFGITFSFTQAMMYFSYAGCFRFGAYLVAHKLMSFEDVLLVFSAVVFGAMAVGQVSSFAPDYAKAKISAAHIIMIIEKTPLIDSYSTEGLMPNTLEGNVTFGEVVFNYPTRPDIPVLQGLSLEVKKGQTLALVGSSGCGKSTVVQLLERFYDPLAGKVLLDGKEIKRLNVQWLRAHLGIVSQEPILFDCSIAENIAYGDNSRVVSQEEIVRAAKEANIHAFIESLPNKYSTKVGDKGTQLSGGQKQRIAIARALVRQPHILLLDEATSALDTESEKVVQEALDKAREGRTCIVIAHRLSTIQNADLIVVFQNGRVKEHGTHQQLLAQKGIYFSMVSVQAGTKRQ

[7] = Induction of apoptosis in human […] cells assessed as activation of caspase-3 at 15 uM after 48 hrs relative to control; assay type: functional
Outline: (§2)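 LoVo (sensitive) or LoVo/Dx (doxorubicin-selected; kept in 100 ng/mL doxorubicin) cells, 800 000/well, attached 24 h, then exposed to compound in fresh medium for 48 h. Cells scraped and pelleted. Caspase-3 activity read colorimetrically at A405 as pNA released from DEVD-pNA (commercial kit). Reported as ratio of treated to medium-only control. Triplicate, means ± SD, Student's t test.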

[8] = Induction of apoptosis in human […] cells assessed as necrotic cells at 15 uM after 48 hrs by annexin-V and propidium iodide staining based flow cytometry (reference value: 9.57 +/- 2.83%); assay type: functional
[9] = Induction of apoptosis in human […] cells assessed as apoptotic cells at 15 uM after 48 hrs by annexin-V and propidium iodide staining based flow cytometry (reference value: 6.16 +/- 1.67%); assay type: functional
LoVo [10] = test: Induction of apoptosis in human drug-sensitive LoVo cells assessed as necrotic cells at 15 uM after 48 hrs by annexin-V and propidium iodide staining based flow cytometry (reference value: 10.44 +/- 3.23%); assay type: functional
LoVo [11] = test: Induction of apoptosis in human drug-sensitive LoVo cells assessed as apoptotic cells at 15 uM after 48 hrs by annexin-V and propidium iodide staining based flow cytometry (reference value: 6.68 +/- 1.77%); assay type: functional
LoVo [12] = test: Induction of apoptosis in human drug-sensitive LoVo cells assessed as activation of caspase-3 at 15 uM after 48 hrs relative to control; assay type: functional; outline: as §2
[13] = Induction of apoptosis in human […] cells assessed as activation of caspase-3 at 100 uM after 48 hrs relative to control; assay type: functional
Outline: (§3)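 Cells seeded at 800 000/well and allowed to attach 24 h. Compound added in fresh medium, then 48 h incubation. Cells scraped and centrifuged, and caspase-3 activity measured colorimetrically by pNA release from DEVD-pNA (A405) with a kit. Result expressed as a ratio to a medium-only control. Triplicate, means ± SD.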

[14] = Induction of apoptosis in human […] cells assessed as activation of caspase-3 at 75 uM after 48 hrs relative to control; assay type: functional; outline: as §3
[15] = Induction of apoptosis in human […] cells assessed as activation of caspase-3 at 25 uM after 48 hrs relative to control; assay type: functional; outline: as §3
LoVo [16] = test: Induction of apoptosis in human drug-sensitive LoVo cells assessed as activation of caspase-3 at 100 uM after 48 hrs relative to control; assay type: functional; outline: as §3
LoVo [17] = test: Induction of apoptosis in human drug-sensitive LoVo cells assessed as activation of caspase-3 at 75 uM after 48 hrs relative to control; assay type: functional; outline: as §3
[18] = Induction of apoptosis in human […] cells assessed as necrotic cells at 75 uM after 48 hrs by annexin-V and propidium iodide staining based flow cytometry (reference value: 9.57 +/- 2.83%); assay type: functional
[19] = Induction of apoptosis in human […] cells assessed as necrotic cells at 25 uM after 48 hrs by annexin-V and propidium iodide staining based flow cytometry (reference value: 9.57 +/- 2.83%); assay type: functional
[20] = Induction of apoptosis in human […] cells assessed as apoptotic cells at 75 uM after 48 hrs by annexin-V and propidium iodide staining based flow cytometry (reference value: 6.16 +/- 1.67%); assay type: functional
[21] = Induction of apoptosis in human […] cells assessed as apoptotic cells at 25 uM after 48 hrs by annexin-V and propidium iodide staining based flow cytometry (reference value: 6.16 +/- 1.67%); assay type: functional
LoVo [22] = test: Induction of apoptosis in human drug-sensitive LoVo cells assessed as necrotic cells at 75 uM after 48 hrs by annexin-V and propidium iodide staining based flow cytometry (reference value: 10.44 +/- 3.23%); assay type: functional
LoVo [23] = test: Induction of apoptosis in human drug-sensitive LoVo cells assessed as necrotic cells at 25 uM after 48 hrs by annexin-V and propidium iodide staining based flow cytometry (reference value: 10.44 +/- 3.23%); assay type: functional
LoVo [24] = test: Induction of apoptosis in human drug-sensitive LoVo cells assessed as apoptotic cells at 75 uM after 48 hrs by annexin-V and propidium iodide staining based flow cytometry (reference value: 6.68 +/- 1.77%); assay type: functional
LoVo [25] = test: Induction of apoptosis in human drug-sensitive LoVo cells assessed as apoptotic cells at 25 uM after 48 hrs by annexin-V and propidium iodide staining based flow cytometry (reference value: 6.68 +/- 1.77%); assay type: functional
[26] = target: T1, ATP-dependent translocase ABCB1; test: Inhibition of p-glycoprotein in human LoVo/DX cells assessed as potentiation of doxorubicin-induced cytotoxicity at 5 uM after 72 hrs by SRB assay; assay type: cell-based
Outline: (§4)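 Doxorubicin cytotoxicity measured with and without 5 μM modulator by SRB over 72 h. Cells seeded at 30 000/well and attached 60 min at 37 °C before treatment. Survival taken as A492 treated / A492 control × 100%. Three experiments, means ± SD, Student's t test (p < 0.05).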

LoVo [27] = test: Potentiation of doxorubicin-induced cytotoxicity in human LoVo cells at 5 uM after 72 hrs by SRB assay; assay type: functional, cell-based; outline: as §4
LoVo [28] = test: Induction of apoptosis in human drug-sensitive LoVo cells assessed as activation of caspase-3 at 25 uM after 48 hrs relative to control; assay type: functional; outline: as §3
[29] = target: T1, ATP-dependent translocase ABCB1; test: Inhibition of p-glycoprotein in human LoVo/DX cells assessed nuclear accumulation of doxorubicin at 100 uM after 60 mins by fluorescence assay; assay type: cell-based; details: 1 h
Outline: (§5)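 Cells seeded at 15 000/well and cultured 48 h. Fresh F12 medium with 50 μM doxorubicin (plus 100 μM modulator) added for 60 min at 37 °C. Cells washed, then imaged by fluorescence microscopy (40× objective, excitation 528−553 nm, emission 578−633 nm) under identical illumination.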

[30] = target: T1, ATP-dependent translocase ABCB1; test: Inhibition of p-glycoprotein in human LoVo/DX cells assessed accumulation of rhodamine 123 at 75 to 100 uM after 60 mins by fluorescence assay; assay type: cell-based; details: 1 h
Outline: (§6)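 Cells at 300 000/mL in serum- and phenol red-free medium, preincubated 15 min at room temperature with modulator (5−100 μM). Rhodamine 123 then added (final 2 μM) for 60 min at 37 °C. Washed cells read by flow cytometry (488 nm excitation, 530/30 nm), 5000 events. FIR = (LoVo/Dx treated/control)/(LoVo treated/control). Triplicate.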

LoVo [31] = test: Inhibition of rhodamine 123 accumulation in human LoVo cells at 75 to 100 uM after 60 mins by fluorescence assay; assay type: functional, cell-based; outline: as §6
LoVo [32] = test: Inhibition of doxorubicin intracellular accumulation in human LoVo cells at 100 uM after 60 mins by fluorescence assay; assay type: functional, cell-based; outline: as §5

COc1ccc([C@@H]2CC(=O)c3c(O)cc(OC)cc3O2)cc1
Activity [1]: 17.74%
Activity [2]: 9.67%
Activity (LoVo [3]): 17.82%
Activity (LoVo [4]): 14.1%
Activity (LoVo/DX): Active
Activity (LoVo [5]): Active
inhibition (INH) [6]: Not Active

CC[C@@]1(O)C(=O)OCc2c1cc1n(c2=O)Cc2cc3ccccc3nc2-1 [CAMPTOTHECIN]
Ratio [7]: 3.83
Activity [8]: 17.96%
Activity [9]: 17.56%
Activity (LoVo [10]): 23.81%
Activity (LoVo [11]): 17.61%
Ratio (LoVo [12]): 3.4

O=C1c2c(O)cc(O)cc2O[C@H](c2ccc(O)cc2)[C@H]1O [DIHYDROKAEMPFEROL]
Activity [1]: 6.83%
Activity [2]: 9.38%
Activity (LoVo [3]): 10.02%
Activity (LoVo [4]): 10.96%
Activity (LoVo/DX): Active
Activity (LoVo [5]): Active
inhibition (INH) [6]: Not Active

O=C1C[C@@H](c2ccc(O)cc2)Oc2cc(O)cc(O)c21 [NARINGENIN]
Activity [1]: 5.65%
Activity [2]: 6.98%
Activity (LoVo [3]): 8.16%
Activity (LoVo [4]): 15.44%
Activity (LoVo/DX): Active
Activity (LoVo [5]): Active
inhibition (INH) [6]: Not Active

COc1cc(O)c2c(c1)O[C@H](c1ccc(O)cc1)CC2=O [SAKURANETIN]
Activity [1]: 18.89%
Activity [2]: 4.87%
Activity (LoVo [3]): 25.28%
Activity (LoVo [4]): 18.16%
Activity (LoVo/DX): Active
Activity (LoVo [5]): Active
inhibition (INH) [6]: Not Active

COc1ccc(-c2cc(=O)c3c(OC)c(OC)c(OC)c(OC)c3o2)cc1 [TANGERETIN]
Ratio [13]: 2.71
Ratio [14]: 2.37
Ratio [15]: 2.08
Ratio (LoVo [16]): 2.17
Ratio (LoVo [17]): 2.06
Activity [18]: 17.45%
Activity [19]: 17.55%
Activity [1]: 21.75%
Activity [20]: 13.35%
Activity [21]: 13.87%
Activity [2]: 23.05%
Activity (LoVo [22]): 29.61%
Activity (LoVo [23]): 25.82%
Activity (LoVo [3]): 23.75%
Activity (LoVo [24]): 12.83%
Activity (LoVo [25]): 11.57%
Activity (LoVo [4]): 15.19%
Activity [26]: Active
Activity (LoVo [27]): inactive
Ratio (LoVo [28]): 1.04
inhibition (INH) [29]: Active
inhibition (INH) [30]: Active
inhibition (LoVo [31]): inactive
inhibition (LoVo [32]): inactive
Activity (LoVo/DX): Active
Activity (LoVo [5]): Active
